Source: ChEMBL document CHEMBL1136843, “N-Benzyl-1-heteroaryl-3-(trifluoromethyl)-1H-pyrazole-5-carboxamides as inhibitors of co-activator associated arginine methyltransferase 1 (CARM1)” (Bioorg Med Chem Lett, 2009)
Active and inactive are the calls of the source. The calls are words filed in the database; no cut-off is given here.

Tests used:
[1] = biological target: T1, Histone-arginine methyltransferase CARM1 (Mus musculus, UniProt Q9WVG6); assay: Inhibition of mouse recombinant his-tagged CARM1 expressed in Sf9 cells by histone methyltransferase assay
T1 sequence (Q9WVG6 whole entry): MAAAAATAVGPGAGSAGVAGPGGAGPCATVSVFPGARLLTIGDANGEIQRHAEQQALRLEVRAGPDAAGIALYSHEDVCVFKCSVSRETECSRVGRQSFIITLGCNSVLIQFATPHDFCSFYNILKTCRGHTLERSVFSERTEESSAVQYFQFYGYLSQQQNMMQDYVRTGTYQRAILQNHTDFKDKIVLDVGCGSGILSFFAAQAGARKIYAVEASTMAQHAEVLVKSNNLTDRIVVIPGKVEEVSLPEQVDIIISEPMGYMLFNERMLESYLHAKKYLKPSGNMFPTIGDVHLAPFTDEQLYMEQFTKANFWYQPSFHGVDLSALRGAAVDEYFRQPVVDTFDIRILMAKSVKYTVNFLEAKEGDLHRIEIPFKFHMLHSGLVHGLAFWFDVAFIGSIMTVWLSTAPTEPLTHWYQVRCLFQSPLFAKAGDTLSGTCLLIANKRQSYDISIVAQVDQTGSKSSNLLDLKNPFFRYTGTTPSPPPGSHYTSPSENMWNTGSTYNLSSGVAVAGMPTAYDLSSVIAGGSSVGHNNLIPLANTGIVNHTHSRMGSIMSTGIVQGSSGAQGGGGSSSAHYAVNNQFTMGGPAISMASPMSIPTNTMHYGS
How it was run: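 Recombinant CARM1 diluted in Tris–HCl pH 9 and pre-incubated with compound for 10 min at rt. Histone H3 substrate plus SAM containing 20% [3H]SAM then added and incubated 15 min at 30 °C. Reaction quenched with SAH, spotted onto P30 filtermat with wax scintillant, and incorporated radioactivity counted.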

DU-145 = assay: Cytotoxicity against human DU145 cells by MTT assay; format: functional, cell-based
How it was run: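 DU145 prostate carcinoma cell growth measured by MTT proliferation assay; HDAC inhibitor MS-275 as positive control.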

[2] = biological target: Protein arginine N-methyltransferase 1 (Homo sapiens, UniProt Q99873); assay: Inhibition of PRMT1
Sequence of Protein arginine N-methyltransferase 1 (Q99873 whole entry): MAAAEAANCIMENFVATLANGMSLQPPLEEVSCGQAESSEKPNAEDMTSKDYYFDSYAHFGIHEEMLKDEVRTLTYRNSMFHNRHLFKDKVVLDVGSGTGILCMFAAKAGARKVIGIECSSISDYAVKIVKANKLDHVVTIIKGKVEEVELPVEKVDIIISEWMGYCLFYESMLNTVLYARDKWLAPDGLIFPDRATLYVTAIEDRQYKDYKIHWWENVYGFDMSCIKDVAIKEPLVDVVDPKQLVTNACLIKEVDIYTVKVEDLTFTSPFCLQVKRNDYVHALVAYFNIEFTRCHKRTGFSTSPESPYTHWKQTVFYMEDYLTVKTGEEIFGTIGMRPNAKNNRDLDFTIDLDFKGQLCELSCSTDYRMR

Androgen receptor = biological target: T2, Androgen receptor (Homo sapiens, UniProt P10275); assay: Antiandrogenic activity in human MDA-MB-453 cells expressing androgen receptor assessed as inhibition of DHT-induced androgen-dependent transcription by luciferase reporter gene assay; format: cell-based
T2 sequence (P10275 whole entry): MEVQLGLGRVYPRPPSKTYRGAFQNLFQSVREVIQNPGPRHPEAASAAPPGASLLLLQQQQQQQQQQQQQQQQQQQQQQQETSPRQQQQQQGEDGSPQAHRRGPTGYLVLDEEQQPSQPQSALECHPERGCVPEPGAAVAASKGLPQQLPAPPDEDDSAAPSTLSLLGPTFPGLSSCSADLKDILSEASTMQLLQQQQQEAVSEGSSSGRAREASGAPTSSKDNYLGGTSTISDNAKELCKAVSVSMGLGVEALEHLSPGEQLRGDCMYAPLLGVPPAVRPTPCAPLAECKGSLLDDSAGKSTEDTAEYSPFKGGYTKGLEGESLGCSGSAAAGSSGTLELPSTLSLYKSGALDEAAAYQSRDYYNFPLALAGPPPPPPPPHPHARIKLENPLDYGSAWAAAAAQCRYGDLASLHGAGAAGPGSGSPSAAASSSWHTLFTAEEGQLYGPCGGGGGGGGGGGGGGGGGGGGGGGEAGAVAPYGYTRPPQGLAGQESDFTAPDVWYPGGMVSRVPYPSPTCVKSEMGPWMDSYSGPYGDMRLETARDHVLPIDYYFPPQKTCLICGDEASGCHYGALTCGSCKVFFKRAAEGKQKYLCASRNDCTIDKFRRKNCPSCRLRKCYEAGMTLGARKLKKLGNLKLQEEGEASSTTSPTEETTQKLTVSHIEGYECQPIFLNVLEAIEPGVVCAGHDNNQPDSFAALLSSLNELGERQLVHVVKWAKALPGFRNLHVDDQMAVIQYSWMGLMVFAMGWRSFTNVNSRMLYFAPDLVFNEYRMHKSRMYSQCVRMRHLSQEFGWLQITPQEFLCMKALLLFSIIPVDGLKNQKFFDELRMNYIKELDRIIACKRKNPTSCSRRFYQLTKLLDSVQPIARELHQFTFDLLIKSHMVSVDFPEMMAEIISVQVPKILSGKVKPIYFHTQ

[3] = biological target: T3, Histone-arginine methyltransferase CARM1 (Mus musculus) (UniProt Q9WVG6); assay: Inhibition of mouse recombinant CARM1 assessed as inhibition of histone H3 methylation at 5 uM after 48 hrs by cell based assay
T3 sequence (whole entry): T1 sequence (Q9WVG6 whole entry)
How it was run: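 Cell-based readout of histone H3 arginine 26 methylation, a CARM1 target site, in two different cell lines treated with compound up to […] for 48 h.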

T47D = assay: Growth inhibition of human estrogen-dependent T47D cells after 72 hrs; format: functional, cell-based
How it was run: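 T47D breast ductal carcinoma cells stimulated with estradiol and counted after 72 h; tamoxifen as positive control.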

Estrogen receptor = biological target: T4, Estrogen receptor (Homo sapiens, UniProt P03372); assay: Antiestrogenic activity in human T47D cells expressing estrogen receptor assessed as estrogen-dependent transcription by luciferase reporter gene assay; format: cell-based
T4 sequence (P03372 whole entry): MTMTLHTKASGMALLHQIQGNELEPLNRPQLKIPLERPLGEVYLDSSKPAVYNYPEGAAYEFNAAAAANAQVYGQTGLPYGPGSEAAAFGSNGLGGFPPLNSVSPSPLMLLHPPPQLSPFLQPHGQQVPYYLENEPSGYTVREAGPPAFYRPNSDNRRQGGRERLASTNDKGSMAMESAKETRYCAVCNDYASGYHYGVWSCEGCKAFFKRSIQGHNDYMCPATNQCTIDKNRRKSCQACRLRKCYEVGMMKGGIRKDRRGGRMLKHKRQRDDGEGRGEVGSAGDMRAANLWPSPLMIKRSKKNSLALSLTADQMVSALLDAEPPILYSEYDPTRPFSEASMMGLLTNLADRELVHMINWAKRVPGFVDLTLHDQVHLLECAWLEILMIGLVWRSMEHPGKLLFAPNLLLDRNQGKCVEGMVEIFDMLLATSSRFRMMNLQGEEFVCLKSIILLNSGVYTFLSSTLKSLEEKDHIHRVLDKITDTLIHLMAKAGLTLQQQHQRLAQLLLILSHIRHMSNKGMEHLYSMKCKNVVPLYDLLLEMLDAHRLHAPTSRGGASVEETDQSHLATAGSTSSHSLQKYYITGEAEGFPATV

[4] = biological target: T5, Histone-lysine N-methyltransferase SETD7 (Homo sapiens, UniProt Q8WTS6); assay: Inhibition of Set7/9 lysine methyltransferase
T5 sequence (Q8WTS6 whole entry): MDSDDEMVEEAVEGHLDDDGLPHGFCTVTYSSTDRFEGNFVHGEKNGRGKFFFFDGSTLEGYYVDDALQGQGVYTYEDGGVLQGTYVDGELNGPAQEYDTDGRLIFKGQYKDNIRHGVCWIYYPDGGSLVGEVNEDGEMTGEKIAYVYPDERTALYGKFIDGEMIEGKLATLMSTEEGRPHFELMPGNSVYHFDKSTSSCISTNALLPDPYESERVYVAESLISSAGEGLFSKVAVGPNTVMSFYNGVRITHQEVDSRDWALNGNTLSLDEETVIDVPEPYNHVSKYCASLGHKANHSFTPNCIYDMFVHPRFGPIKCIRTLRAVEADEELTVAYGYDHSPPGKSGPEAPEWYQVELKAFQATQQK

Structure (SMILES)	IC50 [1]	other results
COc1ccccc1CNC(=O)c1cc(C(F)(F)F)nn1-c1ccc(CNC(=O)[C@H](C)N)s1	300 nM	–
C[C@H](N)C(=O)NCc1ccc(-n2nc(C(F)(F)F)cc2C(=O)NCc2ccccc2F)s1	2310 nM	–
C[C@H](N)C(=O)NCc1ccc(-n2nc(C(F)(F)F)cc2C(=O)NCc2ccccc2)s1	230 nM	–
COc1ccccc1CNC(=O)c1cc(C(F)(F)F)nn1-c1cccc(CNC(=O)[C@H](C)N)n1	3050 nM	–
Nc1ccccc1NC(=O)c1ccc(CNC(=O)OCc2cccnc2)cc1 [ENTINOSTAT]	–	IC50 (DU-145): 2000 nM
C[C@H](N)C(=O)NCc1ccc(-n2nc(C(F)(F)F)cc2C(=O)NCc2ccccc2C(F)(F)F)s1	4480 nM	–
COc1ccccc1CNC(=O)c1cc(C(F)(F)F)nn1-c1cc(CNC(=O)[C@H](C)N)ccn1	4200 nM	–
C[C@H](N)C(=O)NCc1cc(-n2nc(C(F)(F)F)cc2C(=O)NCc2ccccc2)cs1	220 nM	–
COc1ccccc1CNC(=O)c1cc(C(F)(F)F)nn1-c1cccc2c1CN(CNC(=O)[C@H](C)N)C2	> 10000 nM	–
Cc1ccccc1CNC(=O)c1cc(C(F)(F)F)nn1-c1csc(CNC(=O)[C@H](C)N)c1	260 nM	–
COc1ccccc1CNC(=O)c1cc(C(F)(F)F)nn1-c1csc(CNC(=O)[C@H](C)N)c1	60 nM	IC50 [2]: > 100000 nM; IC50 (DU-145): 18000 nM; IC50 (Androgen receptor): > 10000 nM; Activity [3]: inactive; IC50 (T47D): > 10000 nM; IC50 (Estrogen receptor): > 10000 nM; IC50 [4]: > 100000 nM
COc1ccccc1CNC(=O)c1cc(C(F)(F)F)nn1-c1nc(CNC(=O)[C@H](C)N)cs1	2200 nM	–
COC(=O)c1ccccc1CNC(=O)c1cc(C(F)(F)F)nn1-c1csc(CNC(=O)[C@H](C)N)c1	770 nM	–
C[C@H](N)C(=O)NCc1ccc(-n2nc(C(F)(F)F)cc2C(=O)NCc2ccccn2)s1	3350 nM	–
C[C@H](N)C(=O)NCc1cc(-n2nc(C(F)(F)F)cc2C(=O)NCc2ccccc2F)cs1	790 nM	–
CC(C)Oc1ccccc1CNC(=O)c1cc(C(F)(F)F)nn1-c1ccc(CNC(=O)[C@H](C)N)s1	2920 nM	–
COc1ccccc1CNC(=O)c1cc(C(F)(F)F)nn1-c1cccc(CNC(=O)[C@H](C)N)c1	60 nM	IC50 (DU-145): 18000 nM; IC50 (Androgen receptor): > 10000 nM; IC50 (T47D): > 10000 nM; IC50 (Estrogen receptor): > 10000 nM
COc1cccc(CNC(=O)c2cc(C(F)(F)F)nn2-c2csc(CNC(=O)[C@H](C)N)c2)c1	370 nM	–
COc1ccccc1CNC(=O)c1cc(C(F)(F)F)nn1-c1cccc2cc(CNC(=O)[C@H](C)N)oc12	> 10000 nM	–
CC/C(=C(\c1ccccc1)c1ccc(OCCN(C)C)cc1)c1ccccc1 [TAMOXIFEN]	–	IC50 (T47D): 1000 nM
